Measurements as given in ChEMBL document CHEMBL5247578, “Effective synthesis of benzimidazoles-imidazo[1,2-a]pyrazine conjugates: A comparative study of mono-and bis-benzimidazoles for antitumor activity” (Eur J Med Chem, 2019).

Columns and labels:
DU-145 = test: Antiproliferative activity against human DU-145 cells assessed as cell growth inhibition at 10 uM incubated for 48 hrs by sulforhodamine B assay relative to control; type: functional
In short: (§1)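 NCI-60 one-dose prescreen at 10^-5 M. Cells grown in RPMI 1640 with 5% FBS and 2 mM glutamine, preincubated 24 h, then exposed 48 h at 37 °C. Adherent lines TCA-fixed, SRB-stained, A515 read. Growth percent relative to time-zero and control; negative values mean cell kill.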

786-0 = test: Antiproliferative activity against human 786-0 cells assessed as cell growth inhibition at 10 uM incubated for 48 hrs by sulforhodamine B assay relative to control; type: functional
In short: (§2)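 Single-dose NCI-60 prescreen at 10^-5 M. Cells in RPMI 1640 with 5% FBS and 2 mM L-glutamine, seeded 5,000–40,000 cells/well with 24 h preincubation, then drug exposure for 48 h at 37 °C under 5% CO2. Growth read by SRB staining of TCA-fixed cells at 515 nm against time-zero and untreated controls. Negative growth values denote cell kill.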

NCI-H322M = test: Antiproliferative activity against human NCI-H322M cells assessed as cell growth inhibition at 10 uM incubated for 48 hrs by sulforhodamine B assay relative to control; type: functional
In short: (§3)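 NCI-60 single-dose screen at 10^-5 M. Cells grown in RPMI 1640 with 5% FBS and 2 mM L-glutamine, plated at 5,000–40,000 cells/well, and preincubated 24 h. Drug (DMSO stock) added and incubated 48 h at 37 °C, 5% CO2. Adherent cells fixed with cold TCA, stained with 0.4% SRB in 1% acetic acid, dye solubilized in 10 mM trizma base, A515 read. Percent growth taken against time-zero and untreated control.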

MDA-MB-231 = test: Antiproliferative activity against human MDA-MB-231 cells assessed as cell growth inhibition at 10 uM incubated for 48 hrs by sulforhodamine B assay relative to control; type: functional; in short: as §3
NCI-H226 = test: Antiproliferative activity against human NCI-H226 cells assessed as cell growth inhibition at 10 uM incubated for 48 hrs by sulforhodamine B assay relative to control; type: functional; in short: as §3
UACC-257 = test: Antiproliferative activity against human UACC-257 cells assessed as cell growth inhibition at 10 uM incubated for 48 hrs by sulforhodamine B assay relative to control; type: functional; in short: as §3
MOLT-4 = test: Antiproliferative activity against human MOLT-4 cells assessed as cell growth inhibition at 10 uM incubated for 48 hrs by sulforhodamine B assay relative to control; type: functional; in short: as §3
HOP-92 = test: Antiproliferative activity against human HOP-92 cells assessed as cell growth inhibition at 10 uM incubated for 48 hrs by sulforhodamine B assay relative to control; type: functional; in short: as §1
OVCAR-4 = test: Antiproliferative activity against human OVCAR-4 cells assessed as cell growth inhibition at 10 uM incubated for 48 hrs by sulforhodamine B assay relative to control; type: functional; in short: as §3
BT-549 = test: Antiproliferative activity against human BT-549 cells assessed as cell growth inhibition at 10 uM incubated for 48 hrs by sulforhodamine B assay relative to control; type: functional; in short: as §2
SW-620 [1] = test: Antiproliferative activity against human SW620 cells assessed as cell growth inhibition at 10 uM incubated for 48 hrs by sulforhodamine B assay relative to control; type: functional; in short: as §3
MCF7 = test: Antiproliferative activity against human MCF7 cells assessed as cell growth inhibition at 10 uM incubated for 48 hrs by sulforhodamine B assay relative to control; type: functional; in short: as §3
COLO 205 = test: Antiproliferative activity against human COLO 205 cells assessed as cell growth inhibition at 10 uM incubated for 48 hrs by sulforhodamine B assay relative to control; type: functional; in short: as §2
OVCAR-5 = test: Antiproliferative activity against human OVCAR-5 cells assessed as cell growth inhibition at 10 uM incubated for 48 hrs by sulforhodamine B assay relative to control; type: functional; in short: as §3
CCRF-CEM = test: Antiproliferative activity against human CCRF-CEM cells assessed as cell growth inhibition at 10 uM incubated for 48 hrs by sulforhodamine B assay relative to control; type: functional; in short: as §2
OVCAR-3 = test: Antiproliferative activity against human OVCAR-3 cells assessed as cell growth inhibition at 10 uM incubated for 48 hrs by sulforhodamine B assay relative to control; type: functional; in short: as §3
SK-MEL-28 = test: Antiproliferative activity against human SK-MEL-28 cells assessed as cell growth inhibition at 10 uM incubated for 48 hrs by sulforhodamine B assay relative to control; type: functional; in short: as §3
K562 = test: Antiproliferative activity against human K562 cells assessed as cell growth inhibition at 10 uM incubated for 48 hrs by sulforhodamine B assay relative to control; type: functional; in short: as §3
ACHN = test: Antiproliferative activity against human ACHN cells assessed as cell growth inhibition at 10 uM incubated for 48 hrs by sulforhodamine B assay relative to control; type: functional; in short: as §2
TK-10 = test: Antiproliferative activity against human TK-10 cells assessed as cell growth inhibition at 10 uM incubated for 48 hrs by sulforhodamine B assay relative to control; type: functional; in short: as §3
SR = test: Antiproliferative activity against human SR cells assessed as cell growth inhibition at 10 uM incubated for 48 hrs by sulforhodamine B assay relative to control; type: functional; in short: as §3
HL-60 = test: Antiproliferative activity against human HL-60 cells assessed as cell growth inhibition at 10 uM incubated for 48 hrs by sulforhodamine B assay relative to control; type: functional; in short: as §1
KM12 = test: Antiproliferative activity against human KM12 cells assessed as cell growth inhibition at 10 uM incubated for 48 hrs by sulforhodamine B assay relative to control; type: functional; in short: as §3
SK-OV-3 = test: Antiproliferative activity against human SK-OV-3 cells assessed as cell growth inhibition at 10 uM incubated for 48 hrs by sulforhodamine B assay relative to control; type: functional; in short: as §3
[2] = n-Octanol/phosphate buffer partition coefficient, logP of the compound at pH 7.4 incubated for 85 mins by shake-flask method; type: physicochemical
In short: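 Octanol–water partition by shake-flask: n-octanol with 0.15 M phosphate buffer pH 7.4 at 10:1 volumes. Buffer-phase absorbance read before mixing, then shaken 50 min and centrifuged at 2500 rpm for 35 min. Buffer absorbance read again; P = (Ai−Af)/Af × Vw/Vo.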

HCC 2998 = test: Antiproliferative activity against human HCC 2998 cells assessed as cell growth inhibition at 10 uM incubated for 48 hrs by sulforhodamine B assay relative to control; type: functional; in short: as §1
HOP-62 = test: Antiproliferative activity against human HOP-62 cells assessed as cell growth inhibition at 10 uM incubated for 48 hrs by sulforhodamine B assay relative to control; type: functional; in short: as §1
CAKI-1 = test: Antiproliferative activity against human CAKI-1 cells assessed as cell growth inhibition at 10 uM incubated for 48 hrs by sulforhodamine B assay relative to control; type: functional; in short: as §2
Malme-3M = test: Antiproliferative activity against human Malme-3M cells assessed as cell growth inhibition at 10 uM incubated for 48 hrs by sulforhodamine B assay relative to control; type: functional; in short: as §3
SW-620 [3] = test: Antiproliferative activity against human SW620 cells assessed as cell growth at 0.000001 M incubated for 48 hrs by SRB assay relative to control; type: functional; conditions: read-out: Activity
MDA-MB-435 = test: Growth inhibition against human MDA-MB-435 cells incubated for 48 hrs by sulforhodamine B assay; type: functional

logD at 1.417 h [2]	SMILES	inhibition at 10 µM (DU-145)	inhibition at 10 µM (786-0)	inhibition at 10 µM (NCI-H322M)	inhibition at 10 µM (MDA-MB-231)	inhibition at 10 µM (NCI-H226)	inhibition at 10 µM (MOLT-4)	inhibition at 10 µM (OVCAR-4)	inhibition at 10 µM (BT-549)	inhibition at 10 µM (SW-620 [1])	inhibition at 10 µM (MCF7)	inhibition at 10 µM (COLO 205)	inhibition at 10 µM (OVCAR-5)	inhibition at 10 µM (CCRF-CEM)	inhibition at 10 µM (OVCAR-3)	inhibition at 10 µM (K562)	inhibition at 10 µM (ACHN)	inhibition at 10 µM (SR)	inhibition at 10 µM (HL-60)	inhibition at 10 µM (KM12)	further results
1.74	c1ccc(-c2cn3ccnc3c(-c3ccc4ncn(C5CCCCC5)c4c3)n2)cc1	29.3%	36.8%	5.25%	41.5%	33.9%	67.7%	34.5%	57.1%	9.15%	38%	20.7%	7.87%	81.2%	41.8%	70.6%	35.9%	59.8%	67.1%	49%	inhibition at 10 µM (UACC-257): 5.22%; inhibition at 10 µM (HOP-92): 53.7%; inhibition at 10 µM (SK-MEL-28): 18%; inhibition at 10 µM (TK-10): 2.26%; inhibition at 10 µM (SK-OV-3): 7.52%
1.96	CCc1ccc(-c2cn3ccnc3c(-c3ccc4ncn(Cc5ccccc5)c4c3)n2)cc1	19.1%	38.1%	0.89%	43.2%	1.48%	54.2%	35.1%	15.9%	18.8%	58%	34.2%	14.9%	49.7%	31.2%	–	44.7%	49.9%	39.6%	45.7%	inhibition at 10 µM (HOP-92): 36.1%; inhibition at 10 µM (HCC 2998): 25.2%; inhibition at 10 µM (HOP-62): 17.9%; inhibition at 10 µM (CAKI-1): 47.9%; inhibition at 10 µM (SK-MEL-28): 19.1%; inhibition at 10 µM (TK-10): 15.5%; inhibition at 10 µM (SK-OV-3): 0.55%
1.44	c1ccc2c(-c3cn4ccnc4c(-c4ccc5ncn(C6CCCCC6)c5c4)n3)cccc2c1	5.1%	6.33%	4.74%	20.8%	9.45%	44.7%	19.7%	–	5.34%	13%	–	–	17.5%	2.38%	30.9%	6.49%	6.92%	38.9%	11.1%	inhibition at 10 µM (HCC 2998): 2.23%; inhibition at 10 µM (HOP-62): 19.6%; inhibition at 10 µM (CAKI-1): 25.1%
1.19	c1cn2cc(-c3ccc4ncn(C5CCCCC5)c4c3)nc(-c3ccc4ncn(C5CCCCC5)c4c3)c2n1	46.3%	34.3%	39.1%	49.2%	46.7%	79.1%	22.8%	38.3%	35.6%	45%	22.4%	7.18%	78.5%	40.4%	69.8%	45.1%	71.8%	51%	63.5%	inhibition at 10 µM (Malme-3M): 7.04%; inhibition at 10 µM (UACC-257): 35.5%; inhibition at 10 µM (HCC 2998): 17.7%; inhibition at 10 µM (HOP-62): 42.6%; inhibition at 10 µM (CAKI-1): 54.6%; inhibition at 10 µM (SK-MEL-28): 24.4%; inhibition at 10 µM (TK-10): 14.4%; inhibition at 10 µM (SK-OV-3): 14.8%
1.9	c1cn2cc(-c3ccc4c(c3)ncn4C3CCCCC3)nc(-c3ccc4ncn(C5CCCCC5)c4c3)c2n1	8.72%	25.8%	–	28.9%	18.8%	56.9%	–	27.7%	–	19.1%	6.71%	1.44%	46.1%	3.05%	38.5%	5.48%	50%	30%	30.6%	inhibition at 10 µM (Malme-3M): 5.14%; inhibition at 10 µM (UACC-257): 14.9%; inhibition at 10 µM (HCC 2998): 15.5%; inhibition at 10 µM (HOP-62): 16.8%; inhibition at 10 µM (CAKI-1): 15.9%
2.16	Cc1cccc(-c2cn3ccnc3c(-c3ccc4ncn(Cc5ccccc5)c4c3)n2)c1	14.2%	21.4%	–	28.4%	1.18%	36.9%	19.3%	–	–	22.2%	11.3%	6.64%	21.1%	13.9%	–	12.4%	11%	18.2%	22.1%	inhibition at 10 µM (HOP-92): 28.7%; inhibition at 10 µM (HOP-62): 9.68%; inhibition at 10 µM (CAKI-1): 24.8%

SMILES	logD at 1.417 h [2]	inhibition at 10 µM (DU-145)	inhibition at 10 µM (786-0)	inhibition at 10 µM (NCI-H322M)	inhibition at 10 µM (MDA-MB-231)	inhibition at 10 µM (NCI-H226)	inhibition at 10 µM (MOLT-4)	inhibition at 10 µM (OVCAR-4)	inhibition at 10 µM (BT-549)	inhibition at 10 µM (SW-620 [1])	inhibition at 10 µM (MCF7)	inhibition at 10 µM (COLO 205)	inhibition at 10 µM (OVCAR-5)	inhibition at 10 µM (CCRF-CEM)	inhibition at 10 µM (OVCAR-3)	inhibition at 10 µM (K562)	inhibition at 10 µM (ACHN)	inhibition at 10 µM (SR)	inhibition at 10 µM (HL-60)	inhibition at 10 µM (KM12)	further results
COc1ccc(-c2cn3ccnc3c(-c3ccc4ncn(C5CCCCC5)c4c3)n2)cc1	1.41	81.8%	83.2%	31.5%	71.1%	35.9%	82.8%	46.4%	68.9%	77.8%	80.2%	-8.01%	58.8%	93.3%	-26.5%	92%	61%	91.7%	98.6%	83.2%	growth at 1 µM (SW-620 [3]): 42%; inhibition at 10 µM (UACC-257): 26.3%; inhibition at 10 µM (HOP-92): 52.3%; inhibition at 10 µM (HCC 2998): 62.6%; inhibition at 10 µM (SK-MEL-28): 47.7%; inhibition at 10 µM (TK-10): 18.5%; GI50 (MDA-MB-435): 312 nM; inhibition at 10 µM (SK-OV-3): 74.3%
